Measured values published in ChEMBL document CHEMBL4020804, “Minor phenolics from Angelica keiskei and their proliferative effects on Hep3B cells” (Bioorg Med Chem Lett, 2017).

Tests used:
Hep 3B2 [1] = experiment: Proliferative activity against human Hep3B cells assessed as cell viability at 0.1 uM after 4 days by cell counting method relative to control; type: functional; conditions: 96 h, read-out: Activity
Outline: (§1)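 Hep3B kept in DMEM/10% FBS, 37°C, 5% CO2, then seeded at 1×10^5 cells/ml in medium containing compound (0.1–100 μM; DMSO-only control) in monolayer. Cells were checked daily by microscope for attachment and morphology, and counted after 4 days, in triplicate, in three independent experiments. Counts are given as % of the 0 μM group.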

Hep 3B2 [2] = experiment: Proliferative activity against human Hep3B cells assessed as cell viability at 1 uM after 4 days by cell counting method relative to control; type: functional; conditions: 96 h, read-out: Activity; outline: as §1
Hep 3B2 [3] = experiment: Proliferative activity against human Hep3B cells assessed as cell viability at 10 uM after 4 days by cell counting method relative to control; type: functional; conditions: 96 h, read-out: Activity; outline: as §1
Hep 3B2 [4] = experiment: Proliferative activity against human Hep3B cells assessed as cell viability at 100 uM after 4 days by cell counting method relative to control; type: functional; conditions: 96 h, read-out: Activity; outline: as §1
Hep 3B2 [5] = experiment: Proliferative activity against human Hep3B cells assessed as cell viability after 4 days by cell counting method; type: functional, cell-based; outline: as §1
Hep 3B2 [6] = experiment: Cytoprotective activity against GOX-induced oxidative stress in human Hep3B cells assessed as cell survival at 0.1 uM treated for 5 hrs with 15 mU/ml GOX challenge by MTT assay (reference value: 41.51 +/- 1.39%); type: functional; conditions: read-out: Survival
Hep 3B2 [7] = experiment: Cytoprotective activity against GOX-induced oxidative stress in human Hep3B cells assessed as cell survival at 100 uM treated for 5 hrs with 15 mU/ml GOX challenge by MTT assay (reference value: 41.51 +/- 1.39%); type: functional; conditions: read-out: Survival
Hep 3B2 [8] = experiment: Cytoprotective activity against GOX-induced oxidative stress in human Hep3B cells assessed as cell survival at 1 uM treated for 5 hrs with 15 mU/ml GOX challenge by MTT assay (reference value: 41.51 +/- 1.39%); type: functional; conditions: read-out: Survival
Hep 3B2 [9] = experiment: Cytoprotective activity against GOX-induced oxidative stress in human Hep3B cells assessed as cell survival at 10 uM treated for 5 hrs with 15 mU/ml GOX challenge by MTT assay (reference value: 41.51 +/- 1.39%); type: functional; conditions: read-out: Survival
NIH3T3 [10] = experiment: Cytoprotective activity against GOX-induced oxidative stress in mouse NIH/3T3 cells assessed as cell survival at 0.1 uM treated for 5 hrs with 15 mU/ml GOX challenge by MTT assay (reference value: 42.71 +/- 2.10%); type: functional; conditions: NIH3T3, 5 h, read-out: Survival
Hep 3B2 [11] = experiment: Cytoprotective activity against GOX-induced oxidative stress in human Hep3B cells assessed as increase in cell survival treated for 5 hrs with 15 mU/ml GOX challenge by MTT assay; type: functional, cell-based
Outline: (§2)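 Cells plated at 7×10^4 per well; next day exposed for 5 h to compound (0.1–100 μM) with 15 mU/ml glucose oxidase in growth medium. Viability expressed relative to GOX-free cells; α-tocopherol positive control.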

NIH3T3 [12] = experiment: Cytoprotective activity against GOX-induced oxidative stress in mouse NIH/3T3 cells assessed as cell survival at 1 uM treated for 5 hrs with 15 mU/ml GOX challenge by MTT assay (reference value: 42.71 +/- 2.10%); type: functional; conditions: NIH3T3, 5 h, read-out: Survival
NIH3T3 [13] = experiment: Cytoprotective activity against GOX-induced oxidative stress in mouse NIH/3T3 cells assessed as cell survival at 10 uM treated for 5 hrs with 15 mU/ml GOX challenge by MTT assay (reference value: 42.71 +/- 2.10%); type: functional; conditions: NIH3T3, 5 h, read-out: Survival
NIH3T3 [14] = experiment: Cytoprotective activity against GOX-induced oxidative stress in mouse NIH/3T3 cells assessed as cell survival at 100 uM treated for 5 hrs with 15 mU/ml GOX challenge by MTT assay (reference value: 42.71 +/- 2.10%); type: functional; conditions: NIH3T3, 5 h, read-out: Survival
NIH3T3 [15] = experiment: Cytoprotective activity against GOX-induced oxidative stress in mouse NIH/3T3 cells assessed as increase in cell survival treated for 5 hrs with 15 mU/ml GOX challenge by MTT assay; type: functional, cell-based; outline: as §2
Hep 3B2 [16] = experiment: Cytoprotective activity against GOX-induced cytotoxicity in human Hep3B cells assessed as LDH release at 0.1 uM treated for 5 hrs with 15 mU/ml GOX challenge by spectrophotometric method (reference value: 60.94 +/- 1.18%); type: functional
Hep 3B2 [17] = experiment: Cytoprotective activity against GOX-induced cytotoxicity in human Hep3B cells assessed as LDH release at 1 uM treated for 5 hrs with 15 mU/ml GOX challenge by spectrophotometric method (reference value: 60.94 +/- 1.18%); type: functional
Hep 3B2 [18] = experiment: Cytoprotective activity against GOX-induced cytotoxicity in human Hep3B cells assessed as LDH release at 10 uM treated for 5 hrs with 15 mU/ml GOX challenge by spectrophotometric method (reference value: 60.94 +/- 1.18%); type: functional
Hep 3B2 [19] = experiment: Cytoprotective activity against GOX-induced cytotoxicity in human Hep3B cells assessed as LDH release at 100 uM treated for 5 hrs with 15 mU/ml GOX challenge by spectrophotometric method (reference value: 60.94 +/- 1.18%); type: functional
Hep 3B2 [20] = experiment: Cytoprotective activity against GOX-induced cytotoxicity in human Hep3B cells assessed as decrease in LDH release treated for 5 hrs with 15 mU/ml GOX challenge by spectrophotometric method; type: functional, cell-based
NIH3T3 [21] = experiment: Cytoprotective activity against GOX-induced cytotoxicity in mouse NIH/3T3 cells assessed as LDH release at 0.1 uM treated for 5 hrs with 15 mU/ml GOX challenge by spectrophotometric method (reference value: 63.34 +/- 1.85%); type: functional
NIH3T3 [22] = experiment: Cytoprotective activity against GOX-induced cytotoxicity in mouse NIH/3T3 cells assessed as LDH release at 1 uM treated for 5 hrs with 15 mU/ml GOX challenge by spectrophotometric method (reference value: 63.34 +/- 1.85%); type: functional
NIH3T3 [23] = experiment: Cytoprotective activity against GOX-induced cytotoxicity in mouse NIH/3T3 cells assessed as LDH release at 10 uM treated for 5 hrs with 15 mU/ml GOX challenge by spectrophotometric method (reference value: 63.34 +/- 1.85%); type: functional
NIH3T3 [24] = experiment: Cytoprotective activity against GOX-induced cytotoxicity in mouse NIH/3T3 cells assessed as LDH release at 100 uM treated for 5 hrs with 15 mU/ml GOX challenge by spectrophotometric method (reference value: 63.34 +/- 1.85%); type: functional
NIH3T3 [25] = experiment: Cytoprotective activity against GOX-induced cytotoxicity in mouse NIH/3T3 cells assessed as decrease in LDH release treated for 5 hrs with 15 mU/ml GOX challenge by spectrophotometric method; type: functional, cell-based
Hep 3B2 [26] = experiment: Cytotoxicity against human Hep3B cells assessed as effect on cell attachment at 0.1 to 100 uM measured every day during 4 days incubation period by microscopic method; type: cell-based; conditions: hep 3b2, 96 h; outline: as §1
Hep 3B2 [27] = experiment: Cytotoxicity against human Hep3B cells assessed as effect on cell morphology at 0.1 to 100 uM measured every day during 4 days incubation period by microscopic method; type: cell-based; conditions: hep 3b2, 96 h; outline: as §1

SMILES	viability at 0.1 µM (Hep 3B2 [1])	viability at 1 µM (Hep 3B2 [2])	viability at 10 µM (Hep 3B2 [3])	viability at 100 µM (Hep 3B2 [4])	Activity (Hep 3B2 [5])	viability at 0.1 µM (Hep 3B2 [6])	viability at 100 µM (Hep 3B2 [7])	viability at 1 µM (Hep 3B2 [8])	viability at 10 µM (Hep 3B2 [9])	viability at 0.1 µM (NIH3T3 [10])	Activity (Hep 3B2 [11])	viability at 1 µM (NIH3T3 [12])	viability at 10 µM (NIH3T3 [13])	viability at 100 µM (NIH3T3 [14])	Activity (NIH3T3 [15])	Activity (Hep 3B2 [16])	Activity (Hep 3B2 [17])	Activity (Hep 3B2 [18])	Activity (Hep 3B2 [19])	Activity (Hep 3B2 [20])	further results
O=C1CC(c2ccc(O)cc2)Oc2cc(O)ccc21 (racemic)	100%	104%	112%	135%	Dose-dependent effect	70.7%	112%	88.4%	98.8%	74.1%	Dose-dependent effect	88.4%	111%	126%	Dose-dependent effect	11.57%	6.83%	4.93%	3.82%	Dose-dependent effect	Activity (NIH3T3 [21]): 18.42%; Activity (NIH3T3 [22]): 7.85%; Activity (NIH3T3 [23]): 5.51%; Activity (NIH3T3 [24]): 2.63%; Activity (NIH3T3 [25]): Dose-dependent effect; Activity (Hep 3B2 [26]): Non-Toxic; Activity (Hep 3B2 [27]): Non-Toxic
O=C(CCc1ccc(O)cc1)c1ccc(O)cc1O [DAVIDIGENIN]	104%	106%	116%	140%	Dose-dependent effect	59.3%	104%	83.4%	94.9%	60.6%	Dose-dependent effect	84%	113%	123%	Dose-dependent effect	22.37%	18.61%	11.83%	4.16%	Dose-dependent effect	Activity (NIH3T3 [21]): 24.04%; Activity (NIH3T3 [22]): 15.74%; Activity (NIH3T3 [23]): 12.69%; Activity (NIH3T3 [24]): 3.1%; Activity (NIH3T3 [25]): Dose-dependent effect; Activity (Hep 3B2 [26]): Non-Toxic; Activity (Hep 3B2 [27]): Non-Toxic
O=C(/C=C/c1ccc(O)cc1)c1ccc(O)cc1O [ISOLIQUIRITIGENIN]	101%	103%	109%	126%	Dose-dependent effect	41.9%	75.3%	62.9%	66.2%	44.8%	Dose-dependent effect	59.2%	71.9%	82.9%	Dose-dependent effect	27.14%	24.29%	21.06%	10.1%	Dose-dependent effect	Activity (NIH3T3 [21]): 44.26%; Activity (NIH3T3 [22]): 26.03%; Activity (NIH3T3 [23]): 22.67%; Activity (NIH3T3 [24]): 8.85%; Activity (NIH3T3 [25]): Dose-dependent effect; Activity (Hep 3B2 [26]): Non-Toxic; Activity (Hep 3B2 [27]): Non-Toxic
CO[C@H]1c2c(ccc3ccc(=O)oc23)O[C@@H]1C(C)(C)O	106%	118%	147%	163%	Dose-dependent effect	69.2%	112%	87.1%	100%	69%	Dose-dependent effect	93%	118%	129%	Dose-dependent effect	14.07%	10.56%	5.66%	2.59%	Dose-dependent effect	Activity (NIH3T3 [21]): 15.41%; Activity (NIH3T3 [22]): 6.59%; Activity (NIH3T3 [23]): 4.2%; Activity (NIH3T3 [24]): 1.89%; Activity (NIH3T3 [25]): Dose-dependent effect; Activity (Hep 3B2 [26]): Non-Toxic; Activity (Hep 3B2 [27]): Non-Toxic
